Experimental data taken from ChEMBL document CHEMBL2380243, “Design and synthesis of 2-N-substituted indazolone derivatives as non-carboxylic acid glycogen synthase activators” (Bioorg Med Chem Lett, 2013).

biological target: T1, Glycogen [starch] synthase, muscle (Homo sapiens) (UniProt P13807); assay: Activation of human recombinant muscle GYS1 expressed in insect sf9 cells using glycogen and UDP-glucose as substrates assessed as concentration required to 200% activation by spectrophotometry; conditions: not given
T1 sequence (whole entry): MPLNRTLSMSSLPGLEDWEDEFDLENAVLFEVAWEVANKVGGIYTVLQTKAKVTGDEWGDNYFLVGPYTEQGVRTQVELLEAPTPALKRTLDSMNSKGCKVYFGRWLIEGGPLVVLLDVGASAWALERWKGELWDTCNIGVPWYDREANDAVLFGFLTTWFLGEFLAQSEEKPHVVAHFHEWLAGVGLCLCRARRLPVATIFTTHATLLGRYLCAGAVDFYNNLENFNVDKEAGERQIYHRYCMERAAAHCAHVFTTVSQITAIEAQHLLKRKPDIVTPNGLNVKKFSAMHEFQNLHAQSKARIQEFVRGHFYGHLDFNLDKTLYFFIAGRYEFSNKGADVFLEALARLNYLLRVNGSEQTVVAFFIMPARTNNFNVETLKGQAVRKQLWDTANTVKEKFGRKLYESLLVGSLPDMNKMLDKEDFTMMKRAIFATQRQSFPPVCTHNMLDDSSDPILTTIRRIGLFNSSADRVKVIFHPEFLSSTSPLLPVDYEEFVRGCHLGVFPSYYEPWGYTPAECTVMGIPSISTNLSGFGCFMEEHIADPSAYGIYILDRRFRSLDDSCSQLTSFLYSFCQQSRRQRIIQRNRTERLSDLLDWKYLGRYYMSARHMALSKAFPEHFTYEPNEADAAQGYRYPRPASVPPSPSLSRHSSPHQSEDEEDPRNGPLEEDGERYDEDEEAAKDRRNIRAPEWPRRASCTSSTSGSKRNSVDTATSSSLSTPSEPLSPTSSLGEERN
How it was run: (§1)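 Recombinant human muscle GYS1 (partially purified from sf9 cells) is read in a pyruvate kinase/lactate dehydrogenase-coupled assay at room temperature. Compounds are diluted in 30 mM glycylglycine pH 7.3, 40 mM KCl, 20 mM MgCl2, 9.2% DMSO, ±20 mM glucose-6-phosphate. The substrate mix holds glycogen, UDP-glucose, PEP and NADH, all as solution concentrations. NADH loss is read at 340 nm every 3 min for 15 min. EC50 is half-maximal activation, SC200 is the concentration doubling activity, and dose-response runs are in triplicate.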

Activity	Compound
0.41 µM	O=c1o[nH]c2c(COc3ccc(-c4cc(F)c(F)cc4F)cc3)cccc12
0.49 µM	Cn1[nH]c2c(COc3ccc(-c4cc(F)c(F)cc4F)cc3)cccc2c1=O
1.86 µM	Cc1cc(F)c(F)cc1-c1ccc(OCc2cccc3c(=O)n(-c4ccc(F)cc4)[nH]c23)cc1
2.75 µM	O=c1c2cccc(COc3ccc(-c4cc(F)c(F)cc4F)cc3)c2[nH]n1-c1cccnc1
0.69 µM	O=C(O)Cn1[nH]c2c(COc3ccc(-c4cc(F)c(F)cc4F)cc3)cccc2c1=O
0.22 µM	O=c1c2cccc(COc3ccc(-c4cc(F)c(F)cc4F)cc3)c2[nH]n1CCO
0.1 µM	Cc1cc(F)c(F)cc1-c1ccc(OCc2cccc3c(=O)n(C[C@@H](O)CO)[nH]c23)cc1
0.25 µM	O=c1c2cccc(COc3ccc(-c4cc(F)c(F)cc4Cl)cc3)c2[nH]n1C[C@@H](O)CO
0.41 µM	O=c1c2cccc(COc3ccc(-c4cc(F)c(F)cc4F)cc3)c2[nH]n1C[C@H](O)CO
0.07 µM	COc1cc(F)c(F)cc1-c1ccc(OCc2cccc3c(=O)n(C)[nH]c23)cc1
0.33 µM	Cc1cc(F)c(F)cc1-c1ccc(OCc2cccc3c(=O)n(CC(=O)O)[nH]c23)cc1
0.16 µM	O=c1c2cccc(COc3ccc(-c4cc(F)c(F)cc4Cl)cc3)c2[nH]n1C[C@H](O)CO
0.13 µM	Cc1cc(F)c(F)cc1-c1ccc(OCc2cccc3c(=O)n(C)[nH]c23)cc1

system: Mus musculus; assay: Drug metabolism in po dosed C57 mouse assessed as conversion to ortho-aminobenzoic acid in plasma; assay type: ADME, organism-based; conditions: in vivo

Drug metabolism	Compound
Active	O=c1o[nH]c2c(COc3ccc(-c4cc(F)c(F)cc4F)cc3)cccc12

system: not listed separately; assay: AUC in C57 mouse at 10 mg/kg, po; assay type: ADME, organism-based; set-up: dose 10 mg/kg, route oral; conditions: plasma
How it was run: (§2)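 C57 mice get a single oral dose of 10 mg/kg as an aqueous suspension in 0.1 M phosphate buffer, pH 7.4, containing 10% PEG 400 by volume. Plasma exposure is measured and reported as Cmax and AUC.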

AUC	Compound
746 ng·h/mL	Cn1[nH]c2c(COc3ccc(-c4cc(F)c(F)cc4F)cc3)cccc2c1=O
3590 ng·h/mL	O=c1c2cccc(COc3ccc(-c4cc(F)c(F)cc4F)cc3)c2[nH]n1CCO

system: not listed separately; assay: Cmax in C57 mouse at 10 mg/kg, po; assay type: ADME, organism-based; set-up: dose 10 mg/kg, route oral; conditions: in vivo; how it was run: as §2

Cmax	Compound
254 ng/mL	Cn1[nH]c2c(COc3ccc(-c4cc(F)c(F)cc4F)cc3)cccc2c1=O
1350 ng/mL	O=c1c2cccc(COc3ccc(-c4cc(F)c(F)cc4F)cc3)c2[nH]n1CCO

biological target: T1, Glycogen [starch] synthase, muscle (Homo sapiens); assay: Activation of human recombinant muscle GYS1 expressed in insect sf9 cells using glycogen and UDP-glucose as substrates at 75 uM by spectrophotometry relative to control; conditions: not given
How it was run: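 Same coupled GYS1 assay (sf9-derived human muscle enzyme, PK/LDH coupling, NADH absorbance at 340 nm read every 3 min over 15 min, room temperature). Activation is expressed as fold increase over control at the highest concentration tested.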

fold change (FC)	Compound
4	O=c1o[nH]c2c(COc3ccc(-c4cc(F)c(F)cc4F)cc3)cccc12
6.8	Cn1[nH]c2c(COc3ccc(-c4cc(F)c(F)cc4F)cc3)cccc2c1=O
2.5	Cc1cc(F)c(F)cc1-c1ccc(OCc2cccc3c(=O)n(-c4ccc(F)cc4)[nH]c23)cc1
5.8	O=c1c2cccc(COc3ccc(-c4cc(F)c(F)cc4F)cc3)c2[nH]n1-c1cccnc1
3.6	O=C(O)Cn1[nH]c2c(COc3ccc(-c4cc(F)c(F)cc4F)cc3)cccc2c1=O
5.5	O=c1c2cccc(COc3ccc(-c4cc(F)c(F)cc4F)cc3)c2[nH]n1CCO
3	Cc1cc(F)c(F)cc1-c1ccc(OCc2cccc3c(=O)n(C[C@@H](O)CO)[nH]c23)cc1
3.6	O=c1c2cccc(COc3ccc(-c4cc(F)c(F)cc4Cl)cc3)c2[nH]n1C[C@@H](O)CO
3	O=c1c2cccc(COc3ccc(-c4cc(F)c(F)cc4F)cc3)c2[nH]n1C[C@H](O)CO
5.4	COc1cc(F)c(F)cc1-c1ccc(OCc2cccc3c(=O)n(C)[nH]c23)cc1
3.7	Cc1cc(F)c(F)cc1-c1ccc(OCc2cccc3c(=O)n(CC(=O)O)[nH]c23)cc1
3.5	O=c1c2cccc(COc3ccc(-c4cc(F)c(F)cc4Cl)cc3)c2[nH]n1C[C@H](O)CO
3	Cc1cc(F)c(F)cc1-c1ccc(OCc2cccc3c(=O)n(C)[nH]c23)cc1

biological target: T2, Glycogen [starch] synthase, muscle (Homo sapiens, UniProt P13807); assay: Activation of human recombinant muscle GYS1 expressed in insect sf9 cells using glycogen and UDP-glucose as substrates by spectrophotometry; conditions: not given; how it was run: as §1
T2 sequence (P13807 whole entry): T1 sequence (whole entry)

EC50	Compound
1000 nM	O=c1o[nH]c2c(COc3ccc(-c4cc(F)c(F)cc4F)cc3)cccc12
1780 nM	Cn1[nH]c2c(COc3ccc(-c4cc(F)c(F)cc4F)cc3)cccc2c1=O
1470 nM	Cc1cc(F)c(F)cc1-c1ccc(OCc2cccc3c(=O)n(-c4ccc(F)cc4)[nH]c23)cc1
4010 nM	O=c1c2cccc(COc3ccc(-c4cc(F)c(F)cc4F)cc3)c2[nH]n1-c1cccnc1
1200 nM	O=C(O)Cn1[nH]c2c(COc3ccc(-c4cc(F)c(F)cc4F)cc3)cccc2c1=O
770 nM	O=c1c2cccc(COc3ccc(-c4cc(F)c(F)cc4F)cc3)c2[nH]n1CCO
230 nM	Cc1cc(F)c(F)cc1-c1ccc(OCc2cccc3c(=O)n(C[C@@H](O)CO)[nH]c23)cc1
260 nM	O=c1c2cccc(COc3ccc(-c4cc(F)c(F)cc4Cl)cc3)c2[nH]n1C[C@@H](O)CO
580 nM	O=c1c2cccc(COc3ccc(-c4cc(F)c(F)cc4F)cc3)c2[nH]n1C[C@H](O)CO
320 nM	COc1cc(F)c(F)cc1-c1ccc(OCc2cccc3c(=O)n(C)[nH]c23)cc1
420 nM	Cc1cc(F)c(F)cc1-c1ccc(OCc2cccc3c(=O)n(CC(=O)O)[nH]c23)cc1
300 nM	O=c1c2cccc(COc3ccc(-c4cc(F)c(F)cc4Cl)cc3)c2[nH]n1C[C@H](O)CO
240 nM	Cc1cc(F)c(F)cc1-c1ccc(OCc2cccc3c(=O)n(C)[nH]c23)cc1
